Results published in ChEMBL document CHEMBL1275449, “Potent in vitro antifungal activities of naturally occurring acetylenic acids” (Antimicrob Agents Chemother, 2008).
pIC50: −log10 of the molar value. Values after ≈ are worked out from the molar mass of the structure shown. Active and inactive are the calls of the source. No cut-off for these calls is given here.

Legend:
Candida albicans [1] = assay: Antifungal activity against Candida albicans ATCC 14053 after 48 hrs by CLSI method; format: functional, organism-based; conditions: ATCC 14053, 48 h
Method in brief: (§1)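 CLSI broth microdilution. Colonies from 24–72 h SD agar suspended in saline and sized by OD630 standard curve. Inoculum 1.5 × 10³ CFU/ml (final) in RPMI 1640 (0.2% dextrose, 0.03% glutamine, 0.165 M MOPS, pH 7.0). Twofold dilutions (11 levels) from 20% DMSO-saline, in duplicate. 35°C for 48 h, OD530 read before and after. IC50 fitted from % growth. MIC: no detectable growth. MFC: subculture onto SD agar.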

Candida albicans [2] = assay: Antifungal activity against Candida albicans ATCC 60193 after 48 hrs by CLSI method; format: functional, organism-based; conditions: ATCC 60193, 48 h; method in brief: as §1
Candida albicans [3] = assay: Antifungal activity against Candida albicans ATCC 60193 at 178.3 uM after 48 hrs by CLSI method; format: functional, organism-based
Method in brief: (§2)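 Candida inocula came from 24–72-h SD agar colonies suspended in saline. They were diluted by OD630 standard curve into RPMI 1640 (0.2% dextrose, 0.03% glutamine, 0.165 M MOPS, pH 7.0) to 1.5 × 10³ CFU/ml. Compounds were run as 11 twofold dilutions in 20% DMSO-saline, in duplicate, at 35°C for 48 h, with OD530 read before and after. Percent growth at the top concentration, IC50, MIC, and MFC (SD agar plating) were derived.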

Cryptococcus neoformans [4] = assay: Antifungal activity against Cryptococcus neoformans ATCC 66031 after 72 hrs by CLSI method; format: functional, organism-based; conditions: ATCC 66031, 72 h
Method in brief: (§3)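 SD broth replaced RPMI because growth in RPMI was poor; other CLSI conditions were kept. Inoculum was 1.5 × 10³ CFU/ml from colonies on SD agar, checked by plating. Twofold serial dilutions (11 concentrations) in 20% DMSO-saline were tested in duplicate. OD530 was read before and after incubation at 35°C for 72 h. Percent growth gave IC50; the MIC is the lowest concentration with no detectable growth.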

Candida albicans [5] = assay: Antifungal activity against Fluconazole resistant Candida albicans isolate 17 at 178.3 uM after 48 hrs by CLSI method; format: functional, organism-based
Method in brief: (§4)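 Candida in CLSI broth microdilution. Saline colony suspension set to 1.5 × 10³ CFU/ml (final) in MOPS-buffered RPMI 1640, pH 7.0. Test agent given as twofold serial dilutions in 20% DMSO-saline, duplicate wells. 35°C for 48 h. Growth read as OD530 before and after incubation. Percent inhibition scored at the highest test concentration.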

Candida albicans [6] = assay: Antifungal activity against Candida albicans ATCC 200955 at 178.3 uM after 48 hrs by CLSI method; format: functional, organism-based; method in brief: as §2
Nakaseomyces glabratus = assay: Antifungal activity against Candida glabrata ATCC 90030 at 178.3 uM after 48 hrs by CLSI method; format: functional, organism-based; method in brief: as §2
Candida albicans [7] = assay: Antifungal activity against Fluconazole resistant Candida albicans clinical isolate 17 after 48 hrs by CLSI method; format: functional, organism-based; method in brief: as §1
[8] = system: Trichophyton mentagrophytes; assay: Antifungal activity against Trichophyton mentagrophytes ATCC MYA-4439 by CLSI method; format: functional, organism-based
Method in brief: (§5)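 Growth scraped from 1- to 6-week-old potato dextrose slants and filtered through Miracloth. Diluted in 5% Alamar blue-RPMI 1640 (MOPS pH 7.0) to 2.7 × 10⁴ CFU/ml. Eleven twofold dilutions in duplicate. Fluorescence at 544 nm excitation/590 nm emission read before and after 35°C, 5 days. IC50 fitted from percent growth. MIC taken as no detectable growth; MFC from clear or blue wells plated on PD agar.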

Mus musculus = assay: Toxicity in mouse up to 34 umol/kg/day, ip for 3 days; format: organism-based; conditions: in vivo, 72 h
BT-549 = assay: Cytotoxicity against human BT549 cells up to 32 uM by neutral red method; format: cell-based
Method in brief: (§6)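 Neutral red uptake cytotoxicity, top concentration 32 μM.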

SK-MEL = assay: Cytotoxicity against human SK-MEL cells up to 32 uM by neutral red method; format: cell-based; method in brief: as §6
Trichophyton rubrum [9] = assay: Antifungal activity against Trichophyton rubrum ATCC MYA-4438 at 178.3 uM after 5 days by CLSI method; format: functional, organism-based
Candida albicans [10] = assay: Antifungal activity against Candida albicans ATCC 32354 after 48 hrs by CLSI method; format: functional, organism-based; conditions: ATCC 32354, 48 h; method in brief: as §1
[11] = system: Trichophyton mentagrophytes; assay: Antifungal activity against Trichophyton mentagrophytes ATCC 9533 by CLSI method; format: functional, organism-based; method in brief: as §5
KB = assay: Cytotoxicity against human KB cells up to 32 uM by neutral red method; format: cell-based; method in brief: as §6
Aspergillus fumigatus [12] = assay: Antifungal activity against Aspergillus fumigatus ATCC 204305 at 178.3 uM after 48 hrs by CLSI method; format: functional, organism-based
Pichia kudriavzevii = assay: Antifungal activity against Candida krusei ATCC 6258 after 48 hrs by CLSI method; format: functional, organism-based; conditions: ATCC 6258, 48 h; method in brief: as §2
Aspergillus niger = assay: Antifungal activity against Aspergillus niger ATCC 16404 at 178.3 uM after 48 hrs by CLSI method; format: functional, organism-based
Candida albicans [13] = assay: Antifungal activity against Fluconazole resistant Candida albicans isolate 1 at 178.3 uM after 48 hrs by CLSI method; format: functional, organism-based; method in brief: as §4
Aspergillus flavus = assay: Antifungal activity against Aspergillus flavus ATCC 204304 at 178.3 uM after 48 hrs by CLSI method; format: functional, organism-based
Aspergillus fumigatus [14] = assay: Antifungal activity against Aspergillus fumigatus ATCC 90906 at 178.3 uM after 48 hrs by CLSI method; format: functional, organism-based
Candida albicans [15] = assay: Antifungal activity against Candida albicans ATCC 32354 at 178.3 uM after 48 hrs by CLSI method; format: functional, organism-based; method in brief: as §2
Candida albicans [16] = assay: Antifungal activity against Candida albicans ATCC 200955 after 48 hrs by CLSI method; format: functional, organism-based; conditions: ATCC 200955, 48 h; method in brief: as §1
Vero = assay: Cytotoxicity against African green monkey Vero cells up to 32 uM by neutral red method; format: cell-based; conditions: chlorocebus sabaeus; method in brief: as §6
Trichophyton rubrum [17] = assay: Antifungal activity against Trichophyton rubrum ATCC MYA-4438 by CLSI method; format: functional, organism-based; method in brief: as §5
Candida albicans [18] = assay: Antifungal activity against Candida albicans ATCC 90028 after 48 hrs by CLSI method; format: functional, organism-based; conditions: ATCC 90028, 48 h; method in brief: as §1
Candida tropicalis [19] = assay: Antifungal activity against Candida tropicalis ATCC 750 after 48 hrs by CLSI method; format: functional, organism-based; conditions: ATCC 750, 48 h
Method in brief: (§7)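 Yeast suspensions made from 3-5 colonies off 24-72 h SD agar plates in saline. They were diluted by OD630 standard curve in RPMI 1640 (0.2% dextrose, 0.03% glutamine, 0.165 M MOPS, pH 7.0) to 1.5 × 10³ CFU/ml. Twofold dilutions (11 concentrations, 20% DMSO-saline) run in duplicate. OD530 read before and after 35°C, 48 h. Line values are top test concentrations; no-growth endpoints give MIC/MFC.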

Cryptococcus neoformans [20] = assay: Antifungal activity against Cryptococcus neoformans ATCC 66031 at 178.3 uM after 72 hrs by CLSI method; format: functional, organism-based; method in brief: as §3
Cryptococcus neoformans [21] = assay: Antifungal activity against Cryptococcus neoformans ATCC 90113 at 178.3 uM after 72 hrs by CLSI method; format: functional, organism-based; method in brief: as §3
LLC-PK1 = assay: Cytotoxicity against pig LLC-PK1 cells up to 32 uM by neutral red method; format: cell-based, Sus scrofa; method in brief: as §6
Candida tropicalis [22] = assay: Antifungal activity against Candida tropicalis ATCC 750 at 178.3 uM after 48 hrs by CLSI method; format: functional, organism-based; method in brief: as §7
Trichophyton rubrum [23] = assay: Antifungal activity against Trichophyton rubrum ATCC 10218 by CLSI method; format: functional, organism-based; method in brief: as §5
Candida albicans [24] = assay: Antifungal activity against Fluconazole resistant Candida albicans clinical isolate 1 after 48 hrs by CLSI method; format: functional, organism-based; method in brief: as §1
Aspergillus fumigatus [25] = assay: Antifungal activity against Aspergillus fumigatus ATCC 204305 after 48 h by CLSI method; conditions: ATCC 204305, 48 h
Candida parapsilosis = assay: Antifungal activity against Candida parapsilosis ATCC 22019 at 178.3 uM after 48 hrs by CLSI method; format: functional, organism-based; method in brief: as §7
SK-OV-3 = assay: Cytotoxicity against human SKOV3 cells up to 32 uM by neutral red method; format: cell-based; method in brief: as §6

Molecule `CCCCCCCCCCCC#CCCCCC(=O)O` [6-OCTADECYNOIC ACID] has a pIC50 (Candida albicans [1]) of 6.00, an MFC (Candida albicans [1]) of 5.6 µM (≈ 1.57 µg/mL) and an MIC (Candida albicans [1]) of 2.8 µM (≈ 0.785 µg/mL). The pIC50 (Candida albicans [2]) was 5.52, the MIC (Candida albicans [2]) was 5.6 µM (≈ 1.57 µg/mL) and the Activity (Candida albicans [3]) was “inactive”. For the same molecule, the pIC50 (Cryptococcus neoformans [4]) was 5.85, the Activity (Candida albicans [5]) was “inactive” and the Activity (Candida albicans [6]) was “inactive”. The Activity (Nakaseomyces glabratus) was “inactive”, the pIC50 (Candida albicans [7]) was 5.44 and the MIC (Candida albicans [7]) was 16.7 µM (≈ 4.68 µg/mL). It also gave a pIC50 [8] of 5.92, an MFC [8] of 2.8 µM (≈ 0.785 µg/mL) and an MIC [8] of 2.8 µM (≈ 0.785 µg/mL). The Activity (Mus musculus) was “Non-toxic”, the Activity (BT-549) was “Non-toxic” and the Activity (SK-MEL) was “Non-toxic”. For the same molecule, the Activity (Trichophyton rubrum [9]) was “inactive”, the pIC50 (Candida albicans [10]) was 5.40 and the MIC (Candida albicans [10]) was 27.9 µM (≈ 7.82 µg/mL). For the same molecule, the pIC50 [11] was 5.89, the MFC [11] was 2.8 µM (≈ 0.785 µg/mL) and the MIC [11] was 2.1 µM (≈ 0.589 µg/mL). The Activity (KB) was “Non-toxic”, the Activity (Aspergillus fumigatus [12]) was “inactive” and the pIC50 (Pichia kudriavzevii) was 5.47. The MIC (Pichia kudriavzevii) was 5.6 µM (≈ 1.57 µg/mL), the Activity (Aspergillus niger) was “inactive” and the Activity (Candida albicans [13]) was “inactive”. For the same molecule, the Activity (Aspergillus flavus) was “inactive”, the Activity (Aspergillus fumigatus [14]) was “inactive” and the Activity (Candida albicans [15]) was “inactive”. The pIC50 (Candida albicans [16]) was 5.72, the MIC (Candida albicans [16]) was 11.1 µM (≈ 3.11 µg/mL) and the Activity (Vero) was “Non-toxic”. It also gave a pIC50 (Trichophyton rubrum [17]) of 5.74, an MIC (Trichophyton rubrum [17]) of 5.6 µM (≈ 1.57 µg/mL) and a pIC50 (Candida albicans [18]) of 5.70. It also gave an MFC (Candida albicans [18]) of 11.1 µM (≈ 3.11 µg/mL), an MIC (Candida albicans [18]) of 2.8 µM (≈ 0.785 µg/mL) and a pIC50 (Candida tropicalis [19]) of 5.20. For the same molecule, the MIC (Candida tropicalis [19]) was 111 µM (≈ 31.2 µg/mL), the Activity (Cryptococcus neoformans [20]) was “inactive” and the Activity (Cryptococcus neoformans [21]) was “inactive”. The Activity (LLC-PK1) was “Non-toxic”, the Activity (Candida tropicalis [22]) was “inactive” and the pIC50 (Trichophyton rubrum [23]) was 5.57. It also gave an MFC (Trichophyton rubrum [23]) of 11.1 µM (≈ 3.11 µg/mL), an MIC (Trichophyton rubrum [23]) of 5.6 µM (≈ 1.57 µg/mL) and a pIC50 (Candida albicans [24]) of 5.38. The MIC (Candida albicans [24]) was 13.9 µM (≈ 3.9 µg/mL), the pIC50 (Aspergillus fumigatus [25]) was 4.73 and the MIC (Aspergillus fumigatus [25]) was 178 µM (≈ 50 µg/mL). The Activity (Candida parapsilosis) was “inactive” and the Activity (SK-OV-3) was “Non-toxic”.
